Test results taken from paper PMC10839140 (Iranian Journal of Medical Sciences, 2024).
Like-named read-outs stand apart in the source and are kept apart here.

Columns and labels:
[1] = tested on: SkBr3 breast cancer cell line; assay: Real-time PCR of apoptosis and cell cycle genes, SkBr3 cells; assay type: cell-based, human; details: 24 and 48 hours, PINO 575, LARI 500, PTOX 0.175 μM, vs untreated cells
Method in brief: (§1)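 Cells grown at 37 °C, 5% CO₂: HEK-293 in DMEM/F12 with 10% FBS and penicillin/streptomycin, SkBr3 in supplemented DMEM. Vehicle control was methanol at 1% v/v final. Total RNA was DNase I-treated, and 3 µg was reverse-transcribed. Real-time PCR used GAPDH as the internal control and no-cDNA negative controls. Fold change was calculated by 2^-ΔΔCT, as the mean±SD of three experiments.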

HEK-293 cell line [2] = assay: MTT cytotoxicity assay, HEK-293 cells; assay type: cell-based; details: for IC50: read-out: half-maximal inhibitory concentration
HEK-293 cell line [3] = assay: Apoptosis analysis, annexin V-FITC/PI flow cytometry, HEK-293 cells; assay type: cell-based; details: PINO 575 μM, LARI 500 μM
[4] = tested on: SkBr3 breast cancer cell line; assay: Apoptosis analysis, annexin V-FITC/PI flow cytometry, SkBr3 cells; assay type: cell-based, human; details: PINO 575 μM, LARI 500 μM
HEK-293 cell line [5] = assay: Real-time PCR of apoptosis and cell cycle genes, HEK-293 cells; assay type: cell-based; details: 24 and 48 hours, PINO 575, LARI 500, PTOX 0.175 μM, vs untreated cells
Method in brief: as §1

fibroblast cell line [6] = assay: MTT cytotoxicity assay, fibroblast cells; assay type: cell-based; details: for IC50: Fibroblast, read-out: half-maximal inhibitory concentration; for percentage of cell viability was reduced by: fibroblast cells treated for 48 hours (abstract; concentration not stated there)
[7] = tested on: SkBr3 breast cancer cell line; assay: MTT cytotoxicity assay, SkBr3 cells; assay type: cell-based, human; details: read-out: half-maximal inhibitory concentration
fibroblast cell line [8] = assay: Apoptosis analysis, annexin V-FITC/PI flow cytometry, fibroblast cells; assay type: cell-based; details: PINO 575 μM, LARI 500 μM

Compound	expression of pro-apoptotic BAX and FAS genes and CDKN1A inhibitory gene [1]	IC50 (HEK-293 cell line [2]; Homo sapiens, HEK293, 24 h) [µM]	IC50 (HEK-293 cell line [2]; Homo sapiens, HEK293, 48 h) [µM]	increase of apoptosis compared to control cells (HEK-293 cell line [3]; HEK-293, 24 hours) [fold]	increase of apoptosis compared to control cells (HEK-293 cell line [3]; HEK-293, 48 hours) [fold]	increase of apoptosis compared to control cells ([4]; SKBR3, 24 hours) [fold]	increase of apoptosis compared to control cells ([4]; SKBR3, 48 hours) [fold]	expression of pro-apoptotic BAX and FAS genes and CDKN1A inhibitory gene (HEK-293 cell line [5])	IC50 (fibroblast cell line [6]; 24 h) [µM]	IC50 (fibroblast cell line [6]; 48 h) [µM]	percentage of cell viability was reduced by (fibroblast cell line [6]) [%]	IC50 ([7]; Homo sapiens, SK-BR-3, 24 h) [µM]	IC50 ([7]; Homo sapiens, SK-BR-3, 48 h) [µM]	increase of apoptosis compared to control cells (fibroblast cell line [8]; 24 hours) [fold]	increase of apoptosis compared to control cells (fibroblast cell line [8]; 48 hours) [fold]	other results
COc1cc(C[C@H]2CO[C@H](c3ccc(O)c(OC)c3)[C@H]2CO)ccc1O [Lariciresinol, lariciresinol]	significantly overexpressed	550	475	6.7	7.4	10.7	12.7	significantly overexpressed	475	400	47	600	500	7.4	20.2	
COc1cc([C@@H]2c3cc4c(cc3[C@H](O)[C@H]3COC(=O)[C@H]23)OCO4)cc(OC)c1OC [Podophyllotoxin, reference compound]	significantly overexpressed	0.15	0.075					significantly overexpressed	0.175	0.075	36	0.3	0.175			cell viability was reduced by up to (fibroblast cell line [6]; fibroblast, 48 hours, PTOX at 0.175 μM): ≤ 36%
Pinoresinol	significantly overexpressed			6.6	9	9	11	significantly overexpressed			49			5.2	10.5	cell viability (HEK-293 cell line [2]; HEK-293, 48 hours, PINO at 575 μM, LARI at 500 μM): 49%; IC50 (HEK-293 cell line [2]; HEK-293, 24-hour treatment, MTT): 600 µM; IC50 (HEK-293 cell line [2]; HEK-293, 48-hour treatment, MTT): 550 µM; cell viability (fibroblast cell line [6]; fibroblast, 48 hours, PINO at 575 μM, LARI at 500 μM): 49%; IC50 (fibroblast cell line [6]; 48-hour treatment, MTT): 550 µM; IC50 ([7]; SkBr3, 24-hour treatment, MTT): 675 µM; IC50 ([7]; SkBr3, 48-hour treatment, MTT): 575 µM
